Experimental data published in the RNAGym collection of RNA variant scans (doi:10.1038/s41586-018-0170-7).

B1: tRNA (parent)
chain: GUUCCGUUGGCGUAAUGGUAACGCGUCUCCCUCCUAAGGAGAAGACUGCGGGUUCGAGUCCCGUACGGAACG

Variants of: B1
Experiment: yeast fitness, log relative to wild type (ln ratio); higher = fitter; tRNA-Arg(CCU), competitive growth, 37 C, 1 M NaCl
How it was run: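 In BY4742 missing the chromosomal gene, a combinatorial tRNA-Arg(CCU) variant library was maintained on a HIS3 centromeric plasmid. Selection ran ~6.5 generations (~26.5 h) in SC-HIS 1M NaCl at 37 °C, following 4 generations in SC-HIS at 30 °C, with three outputs per input and variant counts by 125 bp paired-end Illumina sequencing. Fitness is the natural log of a genotype's generations relative to the wild type's, with generations taken as inverse-variance-weighted, OD-scaled log2 output/input frequency.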

Variant | yeast fitness (ln)
AUUCCGUUGGCGUAAUGGUAACGCGUCUCCCUCCUAAGGAGAAGAUUGCGGGUUCGAGUCCCGUACGGGACG [G1A C46U A69G] | -0.238
AUUCCUUUGGCGUAAUGGUAACGCGUUUCCCUCCUAAGGAGAAGAUUGCGGGUUCGAGUCCCGUACGGAUCG [G1A G6U C27U C46U A70U] | -0.274
GUUCCGUUGGCGUAAUGGUAACGCGUCUCCCUCCUAAGGAGAAGAUUGCGGGUUCGAGUCCCGUAUGGAUUG [C46U C66U A70U C71U] | -0.148
GUUCCAUUGGCGUAAUGGUAACGCGUUUCCCUCCUAAGGAGAAGACUGCGGGUUCGAGUCCCGUAUGGAAUG [G6A C27U C66U C71U] | -0.171
AUUCCAUUGGCGUAAUGGUAACGCGUCUCCCUCCUAAGGAGACGACUGCGGGUUCGAGUCCCGUACGGAGCG [G1A G6A A43C A70G] | -0.12
GUUCCUUUGGCGUAAUGGUAACGCGUUUCCCUCCUAAGGAGACGACUGCGGGUUCGAGUCCCGUACGGGUCG [G6U C27U A43C A69G A70U] | -0.391
GGUCCGUUGGCGUAAUGGUAACGCGUCUCCCUCCUAAGGAGAAGACUGCGGGUUCGAGUCCCGUACGGAGCG [U2G A70G] | -0.0201
AGUCCGUUGGCGUAAUGGUAACGCGUUUCCCUCCUAAGGAGAAGAUUGCGGGUUCGAGUCCCGUACGGAGUG [G1A U2G C27U C46U A70G C71U] | -0.503
ACUCCGUUGGCGUAAUGGUAACGCGUUUCCCUCCUAAGGAGAAGAUUGCGGGUUCGAGUCCCGUAUGGAAUG [G1A U2C C27U C46U C66U C71U] | -0.124
GGUCCGUUGGCGUAAUGGUAACGCGUUUCCCUCCUAAGGAGACGAUUGCGGGUUCGAGUCCCGUACGGGUUG [U2G C27U A43C C46U A69G A70U C71U] | -0.295
ACUCCUUUGGCGUAAUGGUAACGCGUUUCCCUCCUAAGGAGACGACUGCGGGUUCGAGUCCCGUACGGAAUG [G1A U2C G6U C27U A43C C71U] | -0.263
GUUCCAUUGGCGUAAUGGUAACGCGUUUCCCUCCUAAGGAGAAGAUUGCGGGUUCGAGUCCCGUACGGGACG [G6A C27U C46U A69G] | -0.183
GUUCCAUUGGCGUAAUGGUAACGCGUCUCCCUCCUAAGGAGACGAUUGCGGGUUCGAGUCCCGUAUGGGACG [G6A A43C C46U C66U A69G] | -0.0394
AGUCCGUUGGCGUAAUGGUAACGCGUUUCCCUCCUAAGGAGAAGAUUGCGGGUUCGAGUCCCGUAUGGGAUG [G1A U2G C27U C46U C66U A69G C71U] | -0.307
ACUCCGUUGGCGUAAUGGUAACGCGUCUCCCUCCUAAGGAGAAGACUGCGGGUUCGAGUCCCGUACGGGUCG [G1A U2C A69G A70U] | -0.00637
GGUCCUUUGGCGUAAUGGUAACGCGUCUCCCUCCUAAGGAGAAGAUUGCGGGUUCGAGUCCCGUACGGGGCG [U2G G6U C46U A69G A70G] | -0.109
GGUCCUUUGGCGUAAUGGUAACGCGUUUCCCUCCUAAGGAGAAGAUUGCGGGUUCGAGUCCCGUACGGGUUG [U2G G6U C27U C46U A69G A70U C71U] | -0.387
GGUCCGUUGGCGUAAUGGUAACGCGUUUCCCUCCUAAGGAGACGACUGCGGGUUCGAGUCCCGUACGGGACG [U2G C27U A43C A69G] | -0.0811
AUUCCUUUGGCGUAAUGGUAACGCGUUUCCCUCCUAAGGAGACGACUGCGGGUUCGAGUCCCGUAAGGAUUG [G1A G6U C27U A43C C66A A70U C71U] | -0.608

Variant | yeast fitness (ln)
AGUCCUUUGGCGUAAUGGUAACGCGUUUCCCUCCUAAGGAGACGACUGCGGGUUCGAGUCCCGUACGGGGUG [G1A U2G G6U C27U A43C A69G A70G C71U] | -0.449
GCUCCAUUGGCGUAAUGGUAACGCGUCUCCCUCCUAAGGAGAAGAUUGCGGGUUCGAGUCCCGUAUGGAACG [U2C G6A C46U C66U] | 0.00338
GUUCCGUUGGCGUAAUGGUAACGCGUCUCCCUCCUAAGGAGAAGAUUGCGGGUUCGAGUCCCGUAUGGGACG [C46U C66U A69G] | -0.104
GUUCCAUUGGCGUAAUGGUAACGCGUCUCCCUCCUAAGGAGACGAUUGCGGGUUCGAGUCCCGUACGGGUCG [G6A A43C C46U A69G A70U] | -0.124
GCUCCGUUGGCGUAAUGGUAACGCGUCUCCCUCCUAAGGAGAAGAUUGCGGGUUCGAGUCCCGUACGGAGCG [U2C C46U A70G] | 0.000328
AUUCCAUUGGCGUAAUGGUAACGCGUCUCCCUCCUAAGGAGACGACUGCGGGUUCGAGUCCCGUAUGGAUUG [G1A G6A A43C C66U A70U C71U] | -0.405
GCUCCUUUGGCGUAAUGGUAACGCGUUUCCCUCCUAAGGAGAAGAUUGCGGGUUCGAGUCCCGUACGGAUCG [U2C G6U C27U C46U A70U] | -0.13
AUUCCGUUGGCGUAAUGGUAACGCGUUUCCCUCCUAAGGAGACGACUGCGGGUUCGAGUCCCGUACGGAUCG [G1A C27U A43C A70U] | -0.329
GCUCCGUUGGCGUAAUGGUAACGCGUCUCCCUCCUAAGGAGAAGAUUGCGGGUUCGAGUCCCGUACGGGGCG [U2C C46U A69G A70G] | -0.016
GGUCCUUUGGCGUAAUGGUAACGCGUUUCCCUCCUAAGGAGAAGACUGCGGGUUCGAGUCCCGUACGGGGCG [U2G G6U C27U A69G A70G] | -0.246
GCUCCAUUGGCGUAAUGGUAACGCGUCUCCCUCCUAAGGAGAAGAUUGCGGGUUCGAGUCCCGUACGGGUUG [U2C G6A C46U A69G A70U C71U] | -0.183
GGUCCGUUGGCGUAAUGGUAACGCGUCUCCCUCCUAAGGAGAAGAUUGCGGGUUCGAGUCCCGUAAGGAACG [U2G C46U C66A] | -0.0933
GGUCCAUUGGCGUAAUGGUAACGCGUUUCCCUCCUAAGGAGAAGAUUGCGGGUUCGAGUCCCGUACGGGUUG [U2G G6A C27U C46U A69G A70U C71U] | -0.368
AGUCCAUUGGCGUAAUGGUAACGCGUCUCCCUCCUAAGGAGAAGACUGCGGGUUCGAGUCCCGUAUGGAGCG [G1A U2G G6A C66U A70G] | -0.142
GUUCCGUUGGCGUAAUGGUAACGCGUCUCCCUCCUAAGGAGAAGAUUGCGGGUUCGAGUCCCGUAUGGAUCG [C46U C66U A70U] | -0.103
GCUCCGUUGGCGUAAUGGUAACGCGUCUCCCUCCUAAGGAGAAGACUGCGGGUUCGAGUCCCGUAAGGAAUG [U2C C66A C71U] | -0.0382
GCUCCUUUGGCGUAAUGGUAACGCGUUUCCCUCCUAAGGAGAAGACUGCGGGUUCGAGUCCCGUAAGGAGUG [U2C G6U C27U C66A A70G C71U] | -0.0263
AUUCCGUUGGCGUAAUGGUAACGCGUUUCCCUCCUAAGGAGACGACUGCGGGUUCGAGUCCCGUACGGAUUG [G1A C27U A43C A70U C71U] | -0.269
AGUCCUUUGGCGUAAUGGUAACGCGUUUCCCUCCUAAGGAGACGAUUGCGGGUUCGAGUCCCGUAAGGAUCG [G1A U2G G6U C27U A43C C46U C66A A70U] | -0.309
